This passage reports yeast fitness results from the RNAGym collection of RNA variant scans (doi:10.1126/science.aae0568).

Fewer inactive variants are shown than the library holds.

B1: tRNA (parent)
chain: GUUCCGUUGGCGUAAUGGUAACGCGUCUCCCUCCUAAGGAGAAGACUGCGGGUUCGAGUCCCGUACGGAACG

In the data set the parent is B1. The data set can be described thus: yeast fitness relative to wild type (ratio to wild type); higher = fitter; tRNA-Arg(CCU), competitive growth, 37 C, YPD. In short, it runs like this:
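The tRNA-Arg(CCU) gene variants were made by chemical synthesis with a 3% per-site mutation rate at 69 sites and inserted at the native genomic locus of Saccharomyces cerevisiae. After pooling, the strains were competed in YPD at 37°C for 24 hours in six parallel replicates. Gene amplicons from the start population and each end population were read by 100-nucleotide paired-end sequencing, and Darwinian fitness relative to wild type was taken from genotype frequency changes. Genotypes needed ≥ 100 starting reads, and estimates < 0.5 were set to 0.5.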
For the variant G23A C30G A42G, the yeast fitness was 0.524.
Consider C22U U28A C34G G38A G51A, for which the yeast fitness was at most 0.5.
Turning to G23C A42U C49G A65U, the yeast fitness was at most 0.5.
Under G23A G39C A69U stands at most 0.5; under G23C A37U U47C U54C C66U, at most 0.5; under G23A C27U C29U G39A G58A A65C, at most 0.5.
G23A C27A A57U: the yeast fitness amounted to 0.634.
Under G23A U32C stands 0.628; under G23A G58C C61U, 0.554; under C22U U54A C55U G63A, 0.54.
In the case of C22U G41A G50A C55G, the yeast fitness is at most 0.5.
For the variant G23C A43G G58C U64G, the yeast fitness amounted to 0.57.
With G23C A69C, the yeast fitness turned out to be 0.612.
Regarding G23C A69U, the yeast fitness turned out to be 0.737.
As to G23A C55A C61A, the yeast fitness was 0.568.
The figure for G23C A65G A69U is 0.524; for C22U U28C C61A C62U it is at most 0.5; for C22U U26G U35A A45G G50A it is 0.648.
C22U G58A: the yeast fitness came out at 0.926.
On to C22U G58C, for which the yeast fitness turned out to be 0.883.
Regarding C22U U32G C34U A40G C66U, the yeast fitness amounted to 0.647.
With G23A G50A, the yeast fitness is 0.819.
For G23A G50C, the yeast fitness is 0.58.
As for C22U G63C G68U, the yeast fitness is at most 0.5.
As for G23A C24G, the yeast fitness is at most 0.5.
Consider G23A C30U A70C, for which the yeast fitness is at most 0.5.
The figure for G23A C33G A43G A69C is at most 0.5; for G23A C24G C29U G41A it is at most 0.5; for G23A C33G A43C it is at most 0.5.
On to G23C C24G C34G C61U, for which the yeast fitness is at most 0.5.
With G23A U64G, the yeast fitness came to 0.717.
Take C22U U32C C46U U54G: the yeast fitness stood at 0.593.
Take G23A C29G A45U C60G C61U A69G: the yeast fitness worked out at 0.59.
For the variant C22U G63A A70C, the yeast fitness amounted to 0.508.
Consider G23A U35A A65C, for which the yeast fitness is at most 0.5.
As for G23A C60A, the yeast fitness was at most 0.5.
Consider G23A C29A C31G, for which the yeast fitness was found to be 0.664.
As for C22U U28C C29G C33A, the yeast fitness is at most 0.5.
With C22U U47C G52A, the yeast fitness was at most 0.5.
Turning to G23A C29A G68A, the yeast fitness is at most 0.5.
In the case of G23A C24G G25A G48A, the yeast fitness is at most 0.5.
For C22U G23C C24A C49U C62U A69C, the yeast fitness worked out at 0.683.
For the variant G23A U54A, the yeast fitness stood at 0.605.
With G23A U54C, the yeast fitness was determined as 0.533.
G23A A36G C55G: the yeast fitness was 0.578.
The figure for C22U U47A C60U G67C A69U is at most 0.5; for C22U G48C G67C it is at most 0.5.
The figure for C22U U35C is 0.731; for G23A A42G G51A C61U it is at most 0.5.
As to G23A C30U C55U G67C, the yeast fitness is at most 0.5.
As for G23A C31U C33G G63U, the yeast fitness is at most 0.5.
Take C22U G56A: the yeast fitness is 0.734.
Under G23C C24U U59A stands at most 0.5; under G23A C61U, 0.665; under G23A C61A, 0.539.
Consider G23A C61G, for which the yeast fitness was 0.714.
For C22U U32C C46G U53G G68C, the yeast fitness turned out to be 0.544.
Under G23A C49G stands 0.873; under G23A C49A, 0.526.
As to G23A C24A C31A A36G G44A C60U C62A, the yeast fitness is at most 0.5.
For the variant G23A C33G G50A, the yeast fitness turned out to be 0.53.
For G23A C30U A37C U54C, the yeast fitness is at most 0.5.
Take C22U G50U: the yeast fitness came to 0.669.
Regarding C22U G50A, the yeast fitness was 0.875.
For the variant C22U G50C, the yeast fitness amounted to 0.818.
Under C22U U35C C49U C66U stands 0.586.
In the case of G23A A43G A70U, the yeast fitness was 0.648.
As to C22U G56C A57C C61G, the yeast fitness is at most 0.5.
Consider G23C C24U, for which the yeast fitness was found to be 0.61.
The figure for G23C C24G is 0.783.
On to G23C A57G, for which the yeast fitness is 0.677.
For G23A U28C C30A C46U A70U, the yeast fitness was at most 0.5.
On to C22U G38A G67C, for which the yeast fitness was at most 0.5.
On to G23A U32C A42G U54G C62U, for which the yeast fitness was at most 0.5.
For G23A C33G U35G C60U C62G A69U, the yeast fitness is at most 0.5.
Consider G23A U28A C30U A40C G52C G67A, for which the yeast fitness was at most 0.5.
In the case of G23A C33G G63A, the yeast fitness was 0.594.
G23A A36U G39C: the yeast fitness turned out to be 0.518.
Under G23A G68U stands 0.641.
As to G23A G68C, the yeast fitness came to 0.746.
The figure for G23A C33G U35G is at most 0.5; for G23A C30G A65U it is at most 0.5.
G23C C24G G50A A57G: the yeast fitness was at most 0.5.
The figure for G23C C24G C33G A40U C49A is at most 0.5.
For the variant G23A C61U G67A, the yeast fitness was 0.525.
C22U U32G C34U A40G A70U: the yeast fitness amounted to 0.563.
As to G23A C27U A65U, the yeast fitness was 0.658.
Turning to G23A G38A G39C G50A G56C, the yeast fitness is at most 0.5.
For the variant C22U U26C G63U, the yeast fitness was at most 0.5.
Turning to G23A C33U A69U, the yeast fitness is at most 0.5.
Consider G23C A45U G51C, for which the yeast fitness was at most 0.5.
Under C22U U32C C33G C55G stands at most 0.5; under C22U U26A C29U A43C G52C U53A, at most 0.5.
The figure for C22U U47C G51C C66U is at most 0.5; for G23A C49U U54C it is at most 0.5.
With C22U G68U, the yeast fitness is 0.845.
As to G23C A43U C61U G68A, the yeast fitness came out at 0.52.
As to G23A A45G, the yeast fitness worked out at 0.645.
For the variant G23A A45C, the yeast fitness came to 0.846.
Under G23A A45U stands 0.674; under G23A C30U U53A, at most 0.5; under G23A C33A C34G, at most 0.5.
Consider C22U G39C C62U, for which the yeast fitness was 0.51.
For G23A G48C, the yeast fitness was found to be 0.759.
On to G23A C29G A65G, for which the yeast fitness is at most 0.5.
Take G23C A65G: the yeast fitness came out at 0.587.
Under G23C A65C stands 0.619; under G23A C34U A43U G44C, at most 0.5.
With C22U G58C C61A, the yeast fitness was at most 0.5.
With G23A C30A C55U, the yeast fitness was at most 0.5.
In the case of G23A C29A, the yeast fitness came to 0.536.
Turning to G23A C29G, the yeast fitness turned out to be 0.625.
Take G23A C29U: the yeast fitness worked out at 0.923.
Consider G23A C30A G51A, for which the yeast fitness is 0.562.
On to G23A C30G G67A, for which the yeast fitness turned out to be 0.726.
Under C22U U35A G52A stands at most 0.5; under G23C A57G G68A, 0.859; under C22U G23C U26C C30A, 0.507.
G23A C33U C34U A40U: the yeast fitness was at most 0.5.
G23C C24G G50A: the yeast fitness turned out to be 0.585.
Turning to G23A C30U C66U, the yeast fitness was at most 0.5.
Under G23C A37C G52C C66G A69C stands 0.612; under C22U G44C A70U, 0.711; under G23A C24U U35A C60A A69C, 0.607.
Take G23A G67C: the yeast fitness was determined as 0.86.
For the variant G23A G67A, the yeast fitness turned out to be 0.841.
As to G23C A45C C66G, the yeast fitness was at most 0.5.
Consider G23A C49A U59C C62U A65U, for which the yeast fitness is at most 0.5.
As to G23A G38A C55U, the yeast fitness is at most 0.5.
As to C22U U26A A40G G67C, the yeast fitness was at most 0.5.
On to G23C C27A A45G G51C G63A G68A, for which the yeast fitness was at most 0.5.
On to C22U G25A A43G U54A C62U, for which the yeast fitness was at most 0.5.
Under C22U G51C A65U stands at most 0.5.
Regarding G23C A37G G44C A45C G50A C55G C66A, the yeast fitness is at most 0.5.
As to G23A G39C A40U G68A, the yeast fitness was at most 0.5.
For the variant G23A A40C C55G, the yeast fitness was at most 0.5.
As for C22U U35C C49U U53A, the yeast fitness was at most 0.5.
Under G23C A40U C55U stands at most 0.5.
For G23A U47C, the yeast fitness turned out to be 0.781.
The figure for G23A A37G is 0.57; for C22U G38A A40C it is 0.541; for G23A C27U A45U it is 0.668.
With C22U U32C C55A, the yeast fitness is at most 0.5.
On to G23A C27A, for which the yeast fitness came out at 0.821.
Take G23A C24A C31A A36G: the yeast fitness is at most 0.5.
Under G23A C30A A37G C66U stands 0.539.
On to C22U U26C A37C G41C, for which the yeast fitness is at most 0.5.
The figure for G23A G63A A65G is 0.524; for C22U U32C C46U U54G A70U it is 0.655; for C22U U35C A69C it is 0.565.
The figure for G23A C30U C49A A57U A70C is at most 0.5; for C22U U35A C66U it is at most 0.5.
Regarding G23A G38A, the yeast fitness came out at 0.643.
In the case of G23A G38C, the yeast fitness turned out to be 0.599.
As to G23A C33G U54A G56C, the yeast fitness is at most 0.5.
Consider G23A C31U A69U, for which the yeast fitness was determined as 0.675.
On to G23A C30U A69G A70G, for which the yeast fitness is at most 0.5.
For the variant G23A G39C C49A, the yeast fitness is at most 0.5.
With G23A C30U C33A G41C A42U, the yeast fitness is 0.555.
For the variant G23A A65G, the yeast fitness is 0.907.
As for G23A A65U, the yeast fitness is 0.916.
G23A A65C: the yeast fitness came out at 0.816.
As to G23A A69U, the yeast fitness came to 0.726.
As to G23A A69C, the yeast fitness came to 0.793.
For the variant C22U G52A C55A, the yeast fitness came out at 0.579.
Under C22U G48A C55A G58C stands at most 0.5; under G23C A37C C46G C66U, at most 0.5.
